Assays:
Assay type in all cases: functional
T47D = test: Growth inhibition of human T47D cells at 10 uM after 48 hrs by SRB assay; details: read-out: GI
In short: (§1)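 NCI 60-cell-line screen with a single 10 µM dose. Cells are grown in RPMI 1640 with 5% FBS and 2 mM L-glutamine, plated at 5000–40,000 cells/well according to doubling time, and preincubated 24 h at 37 °C, 5% CO2; time-zero plates are TCA-fixed at that point. Drug exposure is 48 h. Adherent cells are fixed with cold TCA, stained with 0.4% SRB in 1% acetic acid and read at 515 nm. Percent growth is calculated relative to time-zero and untreated controls and reported as GI%.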

IGROV-1 = test: Growth inhibition of human IGROV1 cells at 10 uM after 48 hrs by SRB assay; details: IGROV-1, 48 h, read-out: GI
In short: (§2)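 Cells grown in RPMI 1640 with 5% FBS and 2 mM L-glutamine, plated at 5000–40,000 cells/well by doubling time and preincubated 24 h (37 °C, 5% CO2); a time-zero plate is TCA-fixed. Single dose added, then 48 h incubation. Fixed with cold TCA, stained with 0.4% SRB, dye solubilized in 10 mM Tris base, absorbance at 515 nm; percent growth vs time-zero and untreated control.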

UACC-62 = test: Growth inhibition of human UACC62 cells at 10 uM after 48 hrs by SRB assay; details: UACC-62, 48 h, read-out: GI; in short: as §1
Malme-3M = test: Growth inhibition of human MALME-3M cells at 10 uM after 48 hrs by SRB assay; details: read-out: GI; in short: as §2
SNB-75 = test: Growth inhibition of human SNB75 cells at 10 uM after 48 hrs by SRB assay; details: SNB-75, 48 h, read-out: GI; in short: as §1
HOP-92 = test: Growth inhibition of human HOP92 cells at 10 uM after 48 hrs by SRB assay; details: HOP-92, 48 h, read-out: GI; in short: as §2
HT-29 = test: Growth inhibition of human HT-29 cells at 10 uM after 48 hrs by SRB assay; details: HT-29, 48 h, read-out: GI; in short: as §2
CCRF-CEM = test: Growth inhibition of human CCRF-CEM cells at 10 uM after 48 hrs by SRB assay; details: read-out: GI; in short: as §2
LOX IMVI = test: Growth inhibition of human LOXIMVI cells at 10 uM after 48 hrs by SRB assay; details: read-out: GI; in short: as §2
KM12 = test: Growth inhibition of human KM12 cells at 10 uM after 48 hrs by SRB assay; details: KM12, 48 h, read-out: GI; in short: as §2
TK-10 = test: Growth inhibition of human TK10 cells at 10 uM after 48 hrs by SRB assay; details: TK-10, 48 h, read-out: GI; in short: as §1
RXF 393 = test: Growth inhibition of human RXF393 cells at 10 uM after 48 hrs by SRB assay; details: RXF 393, 48 h, read-out: GI; in short: as §2
MDA-MB-435 = test: Growth inhibition of human MDA-MB-435 cells at 10 uM after 48 hrs by SRB assay; details: MDA-MB-435, 48 h, read-out: GI; in short: as §2
OVCAR-8 = test: Growth inhibition of human OVCAR8 cells at 10 uM after 48 hrs by SRB assay; details: OVCAR-8, 48 h, read-out: GI; in short: as §2
NCI-H23 = test: Growth inhibition of human NCI-H23 cells at 10 uM after 48 hrs by SRB assay; details: NCI-H23, 48 h, read-out: GI; in short: as §2
SF-268 = test: Growth inhibition of human SF268 cells at 10 uM after 48 hrs by SRB assay; details: SF-268, 48 h, read-out: GI; in short: as §2
Hs-578T = test: Growth inhibition of human Hs578T cells at 10 uM after 48 hrs by SRB assay; details: read-out: GI; in short: as §2
ACHN = test: Growth inhibition of human ACHN cells at 10 uM after 48 hrs by SRB assay; details: read-out: GI; in short: as §2
BT-549 = test: Growth inhibition of human BT549 cells at 10 uM after 48 hrs by SRB assay; details: BT-549, 48 h, read-out: GI; in short: as §2
OVCAR-5 = test: Growth inhibition of human OVCAR5 cells at 10 uM after 48 hrs by SRB assay; details: OVCAR-5, 48 h, read-out: GI; in short: as §2
HCT-116 = test: Growth inhibition of human HCT116 cells at 10 uM after 48 hrs by SRB assay; details: HCT-116, 48 h, read-out: GI; in short: as §2
PC-3 = test: Growth inhibition of human PC3 cells at 10 uM after 48 hrs by SRB assay; details: PC-3, 48 h, read-out: GI; in short: as §2
NCI-H226 = test: Growth inhibition of human NCI-H226 cells at 10 uM after 48 hrs by SRB assay; details: NCI-H226, 48 h, read-out: GI; in short: as §2
NCI-H522 = test: Growth inhibition of human NCI-H522 cells at 10 uM after 48 hrs by SRB assay; details: NCI-H522, 48 h, read-out: GI; in short: as §2
U-251 = test: Growth inhibition of human U251 cells at 10 uM after 48 hrs by SRB assay; details: U-251, 48 h, read-out: GI; in short: as §1

Row | SMILES | inhibition of growth at 10 µM (T47D) [%] | inhibition of growth at 10 µM (UACC-62) [%] | inhibition of growth at 10 µM (Malme-3M) [%] | inhibition of growth at 10 µM (SNB-75) [%] | inhibition of growth at 10 µM (HOP-92) [%] | inhibition of growth at 10 µM (HT-29) [%] | inhibition of growth at 10 µM (CCRF-CEM) [%] | inhibition of growth at 10 µM (LOX IMVI) [%] | inhibition of growth at 10 µM (KM12) [%] | inhibition of growth at 10 µM (RXF 393) [%] | inhibition of growth at 10 µM (MDA-MB-435) [%] | inhibition of growth at 10 µM (OVCAR-8) [%] | inhibition of growth at 10 µM (NCI-H23) [%] | inhibition of growth at 10 µM (SF-268) [%] | inhibition of growth at 10 µM (Hs-578T) [%] | inhibition of growth at 10 µM (ACHN) [%] | inhibition of growth at 10 µM (BT-549) [%] | inhibition of growth at 10 µM (OVCAR-5) [%] | inhibition of growth at 10 µM (HCT-116) [%] | inhibition of growth at 10 µM (PC-3) [%] | also measured
1 | O=c1c2cccc3c(Nc4ccc(Br)cn4)ccc(c32)c2nc3ccccc3n12 | 81.6 | < 20 | < 20 | 56 | 37.6 | < 20 | < 20 | < 20 | 22.8 | < 20 | < 20 | < 20 | < 20 | < 20 | < 20 | < 20 | < 20 | < 20 | < 20 | 23.3 | inhibition of growth at 10 µM (IGROV-1): 51.1%; inhibition of growth at 10 µM (TK-10): 21.9%; inhibition of growth at 10 µM (NCI-H226): < 20%; inhibition of growth at 10 µM (NCI-H522): < 20%; inhibition of growth at 10 µM (U-251): < 20%
2 | O=c1c2cccc3c(NCCO)ccc(c32)c2nc3ccccc3n12 | 31.7 | 23.6 | < 20 | < 20 | 40 | < 20 | < 20 | < 20 | < 20 | < 20 | < 20 | < 20 | 22.2 | < 20 | < 20 | < 20 | < 20 | < 20 | < 20 | < 20 | inhibition of growth at 10 µM (IGROV-1): 63.5%; inhibition of growth at 10 µM (TK-10): < 20%; inhibition of growth at 10 µM (NCI-H226): < 20%; inhibition of growth at 10 µM (NCI-H522): < 20%; inhibition of growth at 10 µM (U-251): < 20%
3 | O=c1c2cccc3c(Nc4c(F)cccc4F)ccc(c32)c2nc3ccccc3n12 | 47.3 | < 20 | < 20 | 20.1 | 35.8 | < 20 | 27.5 | < 20 | 21.1 | < 20 | < 20 | < 20 | < 20 | < 20 | < 20 | < 20 | < 20 | < 20 | < 20 | < 20 | inhibition of growth at 10 µM (IGROV-1): 46.6%; inhibition of growth at 10 µM (NCI-H226): 24.9%; inhibition of growth at 10 µM (NCI-H522): < 20%
4 | O=c1c2cccc3c(Nc4ccc(F)cc4)ccc(c32)c2nc3ccccc3n12 | 76.6 | 32.2 | < 20 | 29.2 | 46.8 | < 20 | < 20 | < 20 | 25.6 | < 20 | < 20 | < 20 | < 20 | < 20 | 26.4 | < 20 | < 20 | < 20 | < 20 | 22.8 | inhibition of growth at 10 µM (TK-10): 24.7%; inhibition of growth at 10 µM (NCI-H226): < 20%; inhibition of growth at 10 µM (NCI-H522): < 20%; inhibition of growth at 10 µM (U-251): < 20%

Source: ChEMBL document CHEMBL2424551, “Synthesis, in vitro evaluation and molecular modelling of naphthalimide analogue as anticancer agents” (2013)
